Activity calls are given as the source filed them. No cut-off for these calls is given here.
What was measured:
[1] = tested on: NCI-H1975; experiment: Induction of cell cycle arrest in human H1975 cells assessed as accumulation in G0/G1 phase at 0.3 uM incubated for 24 hrs by […] propidium iodide staining based flow cytometry (reference value: 62.86 %); assay type: functional
[2] = tested on: A549; experiment: Induction of apoptosis in human A549 cells assessed as early apoptotic cells at 0.3 uM after 48 hrs by Annexin V-FITC/7-AAD staining based flow cytometric method (reference value: 3.26 %); assay type: functional
[3] = tested on: A549; experiment: Induction of cell cycle arrest in human A549 cells assessed as accumulation in S phase at 3 uM incubated for 24 hrs by […] propidium iodide staining based flow cytometry (reference value: 14.16 %); assay type: functional
[4] = tested on: A549; experiment: Induction of cell cycle arrest in human A549 cells assessed as accumulation in S phase at 1 uM incubated for 24 hrs by […] propidium iodide staining based flow cytometry (reference value: 14.16 %); assay type: functional
[5] = tested on: NCI-H1975; experiment: Induction of apoptosis in human H1975 cells assessed as increase in phosphorylated Akt level at 0.1 to 3 uM incubated for 24 hrs by Western blot analysis; assay type: functional, cell-based; details: dose microM 0.1-3, time 24.0 hrs
Summary of the method: (§1)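 After treatment, cells harvested and lysed in RIPA buffer; equal protein loaded on 12% SDS-PAGE and transferred to PVDF; blocked in 5% milk 2 h at room temperature; primary antibodies (AKT, p-AKT, cleaved caspase-3, cleaved caspase-9, PARP; GAPDH loading control) overnight at 4 °C; HRP secondaries 2 h at room temperature; chemiluminescent detection.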

[6] = tested on: NCI-H1975; experiment: Induction of apoptosis in human H1975 cells assessed as early apoptotic cells at 3 uM after 48 hrs by Annexin V-FITC/7-AAD staining based flow cytometric method (reference value: 6.50 %); assay type: functional
[7] = tested on: NCI-H1975; experiment: Induction of apoptosis in human H1975 cells assessed as increase in cleaved PARP level at 0.1 to 3 uM after 24 hrs by Western blot analysis; assay type: functional, cell-based; details: dose microM 0.1-3, time 24.0 hrs; summary of the method: as §1
[8] = tested on: NCI-H1975; experiment: Induction of apoptosis in human H1975 cells assessed as viable cells at 0.3 uM after 48 hrs by Annexin V-FITC/7-AAD staining based flow cytometric method (reference value: 88.02 %); assay type: functional; details: read-out: Activity
[9] = tested on: NCI-H1975; experiment: Induction of cell cycle arrest in human H1975 cells assessed as accumulation in G0/G1 phase at 1 uM incubated for 24 hrs by […] propidium iodide staining based flow cytometry (reference value: 62.86 %); assay type: functional
[10] = tested on: A549; experiment: Induction of apoptosis in human A549 cells assessed as viable cells at 1 uM after 48 hrs by Annexin V-FITC/7-AAD staining based flow cytometric method (reference value: 93.10 %); assay type: functional; details: read-out: Activity
[11] = tested on: A549; experiment: Induction of cell cycle arrest in human A549 cells assessed as accumulation in G0/G1 phase at 1 uM incubated for 24 hrs by […] propidium iodide staining based flow cytometry (reference value: 63.11 %); assay type: functional
[12] = tested on: NCI-H1975; experiment: Induction of apoptosis in human H1975 cells assessed as increase in cleaved caspase-3 level at 0.1 to 3 uM incubated for 24 hrs by Western blot analysis; assay type: functional, cell-based; details: dose microM 0.1-3, time 24.0 hrs; summary of the method: as §1
[13] = tested on: NCI-H1975; experiment: Induction of apoptosis in human H1975 cells assessed as necrotic cells at 1 uM after 48 hrs by Annexin V-FITC/7-AAD staining based flow cytometric method (reference value: 0.85 %); assay type: functional
[14] = tested on: NCI-H1975; experiment: Induction of cell cycle arrest in human H1975 cells assessed as accumulation in G2/M phase at 0.3 uM incubated for 24 hrs by […] propidium iodide staining based flow cytometry (reference value: 21.00 %); assay type: functional
[15] = tested on: A549; experiment: Induction of cell cycle arrest in human A549 cells assessed as accumulation in G2/M phase at 3 uM incubated for 24 hrs by […] propidium iodide staining based flow cytometry (reference value: 22.46 %); assay type: functional
[16] = tested on: NCI-H1975; experiment: Induction of apoptosis in human H1975 cells assessed as increase in ROS production incubated for 20 mins by DCFH-DA staining based flow cytometry analysis; assay type: functional, cell-based; details: dose microM 0.3-3, time 20.0 min
Summary of the method: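 At 20 min after compound treatment, cells washed in PBS and loaded with 10 μM DCFH-DA in phenol red-free DMEM for 30 min at 37 °C in the dark; washed three times with PBS; DCF fluorescence of ROS-positive cells measured by flow cytometry with excitation at 488 nm.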

[17] = tested on: A549; experiment: Induction of apoptosis in human A549 cells assessed as late apoptotic cells at 0.3 uM after 48 hrs by Annexin V-FITC/7-AAD staining based flow cytometric method (reference value: 2.94 %); assay type: functional
[18] = tested on: A549; experiment: Induction of apoptosis in human A549 cells assessed as late apoptotic cells at 1 uM after 48 hrs by Annexin V-FITC/7-AAD staining based flow cytometric method (reference value: 2.94 %); assay type: functional
[19] = tested on: NCI-H1975; experiment: Induction of apoptosis in human H1975 cells assessed as viable cells at 1 uM after 48 hrs by Annexin V-FITC/7-AAD staining based flow cytometric method (reference value: 88.02 %); assay type: functional; details: read-out: Activity
[20] = tested on: NCI-H1975; experiment: Antiproliferative activity against human H1975 cells assessed as inhibition of cell growth incubated for 72 hrs by CCK-8 assay; details: NCI-H1975, 72 h
[21] = tested on: NCI-H1975; experiment: Induction of cell cycle arrest in human H1975 cells assessed as accumulation in S phase at 3 uM incubated for 24 hrs by […] propidium iodide staining based flow cytometry (reference value: 14.13 %); assay type: functional
[22] = tested on: NCI-H1975; experiment: Induction of apoptosis in human H1975 cells assessed as late apoptotic cells at 3 uM after 48 hrs by Annexin V-FITC/7-AAD staining based flow cytometric method (reference value: 4.63 %); assay type: functional
[23] = tested on: A549; experiment: Induction of apoptosis in human A549 cells assessed as increase in Akt level at 0.1 to 3 uM incubated for 24 hrs by Western blot analysis; assay type: functional, cell-based; details: dose microM 0.1-3, time 24.0 hrs; summary of the method: as §1
[24] = tested on: A549; experiment: Induction of apoptosis in human A549 cells assessed as necrotic cells at 3 uM after 48 hrs by Annexin V-FITC/7-AAD staining based flow cytometric method (reference value: 0.70 %); assay type: functional
[25] = tested on: A549; experiment: Induction of apoptosis in human A549 cells assessed as increase in cleaved caspase-3 level at 0.1 to 3 uM incubated for 24 hrs by Western blot analysis; assay type: functional, cell-based; details: dose microM 0.1-3, time 24.0 hrs; summary of the method: as §1
[26] = tested on: A549; experiment: Induction of apoptosis in human A549 cells assessed as necrotic cells at 0.3 uM after 48 hrs by Annexin V-FITC/7-AAD staining based flow cytometric method (reference value: 0.70 %); assay type: functional
[27] = tested on: A549; experiment: Induction of apoptosis in human A549 cells assessed as viable cells at 0.3 uM after 48 hrs by Annexin V-FITC/7-AAD staining based flow cytometric method (reference value: 93.10 %); assay type: functional; details: read-out: Activity
[28] = tested on: NCI-H1975; experiment: Induction of apoptosis in human H1975 cells assessed as late apoptotic cells at 1 uM after 48 hrs by Annexin V-FITC/7-AAD staining based flow cytometric method (reference value: 4.63 %); assay type: functional
[29] = tested on: A549; experiment: Induction of apoptosis in human A549 cells assessed as early apoptotic cells at 3 uM after 48 hrs by Annexin V-FITC/7-AAD staining based flow cytometric method (reference value: 3.26 %); assay type: functional

With `CN1c2c(ccc3cc4c(cc23)OCO4)-c2ccc3c(c2C1N1CCOCC1)OCO3` (centres undefined) the Activity [1] was 62.04%, the Activity [2] was 4.92% and the Activity [3] was 15.07%. The Activity [4] was 15.64%, the Activity [5] was “Active” and the Activity [6] was 3.11%. For the same compound, the Activity [7] was “Active”, the viability at 0.3 µM [8] was 82.5% and the Activity [9] was 67.32%. The viability at 1 µM [10] was 78.3%, the Activity [11] was 70.03% and the Activity [12] was “Active”. The Activity [13] was 2.8%, the Activity [14] was 23.51% and the Activity [15] was 13.56%. The Activity [16] was “Dose-dependent effect”, the Activity [17] was 6.92% and the Activity [18] was 9.4%. For the same compound, the viability at 1 µM [19] was 67.4%, the IC50 [20] was 1.16 µM and the Activity [21] was 8.75%. The Activity [22] was 90.5%, the Activity [23] was “Active” and the Activity [24] was 1.65%. The Activity [25] was “Active”, the Activity [26] was 8.73% and the viability at 0.3 µM [27] was 79.4%. For the same compound, the Activity [28] was 19.17% and the Activity [29] was 3.91%.
